Data: PMC6138487 (British Journal of Clinical Pharmacology, 2018)
Marks after values point to notes of the source that are not given here.

Columns and labels:
Format in all cases: in vivo, human
[1] = Pharmacokinetics of elobixibat; settings: for C1max / t1(1/2) / C8max / t8(1/2) / C14max / t14(1/2): geometric mean (CV)
In short: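 Once-daily oral dosing before breakfast for 14 days. Plasma was drawn predose and at 0.5–12 h on Days –1, 1, 8 and 14, plus intermittent days to Day 21. Measured by LC–MS/MS (LLOQ 10.0 pg ml–1). Noncompartmental Cmax and AUC(0–t) on log-transformed values. Accumulation ratios were Day 8/Day 1 and Day 14/Day 1. Sex effect was expressed as back-transformed male/female LSM ratio.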

[2] = test system: plasma 7α‐hydroxy‐4‐cholesten‐3‐one (C4); assay: Food effect on plasma C4, S-test; settings: up to 24 h, AUEC P < 0.001
In short: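 Crossover single dose taken 15 min before breakfast or fasting. Plasma was sampled predose and at 0.5–12 h on Days –1, 1, 7 and 8, plus daily. C4 was measured by LC–MS/MS (LLOQ 2 ng ml–1). […] Food effect was assessed by linear mixed model (dose, food, intervention, period fixed; patient random).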

[3] = test system: patients with chronic constipation; assay: Bowel functions; settings: for proportion of patients with first SBM within 24 h: placebo 40.0%
In short: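 Test compound or placebo orally once daily before breakfast for 14 days. Patients recorded the time of each BM (BM, SBM, complete SBM), Bristol Stool Form Scale, straining (five levels), completeness of evacuation and GI symptoms including discomfort (five levels). Bisacodyl suppository rescue was allowed after ≥72 h without BM with symptoms. Descriptive statistics were used.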

[4] = test system: patients with chronic constipation; assay: Adverse events, S-test
In short: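 Crossover study with patients randomized 5:1 to test compound (2.5–20 mg) or placebo. Single oral dose on Day 1, taken 15 min before breakfast or without breakfast, then 6-day washout. The alternative regimen was given on Day 8, followed by 5-day observation. Inpatient Day –2 to Day 14. AE type, severity and incidence recorded with vital signs, ECG and laboratory tests. Dose trend by Cochran–Armitage test.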

[5] = Day 1, 2.5 mg once daily before breakfast
[6] = Day 1, 5 mg once daily before breakfast
[7] = Day 1, 10 mg once daily before breakfast
[8] = Day 1, 15 mg once daily before breakfast
[9] = Day 1, 20 mg once daily before breakfast
[10] = Day 8, 2.5 mg once daily before breakfast
[11] = Day 8, 5 mg once daily before breakfast
[12] = Day 8, 10 mg once daily before breakfast
[13] = Day 8, 15 mg once daily before breakfast
[14] = Day 8, 20 mg once daily before breakfast
[15] = Day 14, 2.5 mg once daily before breakfast
[16] = Day 14, 5 mg once daily before breakfast
[17] = Day 14, 10 mg once daily before breakfast
[18] = Day 14, 15 mg once daily before breakfast
[19] = Day 14, 20 mg once daily before breakfast
[20] = M-test Day 8, linear mixed effect model
[21] = M-test Day 14, linear mixed effect model
[22] = single dose 2.5 mg, before breakfast (group n=10)
[23] = single dose 2.5 mg, no breakfast (group n=10)
[24] = single dose 5 mg, before breakfast (group n=10)
[25] = single dose 5 mg, no breakfast (group n=10)
[26] = single dose 10 mg, before breakfast (group n=10)
[27] = single dose 10 mg, no breakfast (group n=10)
[28] = single dose 15 mg, before breakfast (group n=10)
[29] = single dose 15 mg, no breakfast (group n=10)
[30] = single dose 20 mg, before breakfast (group n=10)
[31] = single dose 20 mg, no breakfast (group n=9)

SMILES: CCCCC1(CCCC)CN(c2ccccc2)c2cc(SC)c(OCC(=O)N[C@@H](C(=O)NCC(=O)O)c3ccccc3)cc2S(=O)(=O)C1 [elobixibat]
- drug accumulation on multiple administration ([1]; 5 and 15 mg day^–1 dosages (Discussion)): slight accumulation
- C1max [1, 5]: 98.69 (56.9) pg ml^–1
- t1(1/2) [1, 5]: 1.89 (40.9) ^a h
- C1max [1, 6]: 164.83 (54.7) pg ml^–1
- t1(1/2) [1, 6]: 2.41 (32.7) h
- C1max [1, 7]: 284.67 (39.6) ^a pg ml^–1
- t1(1/2) [1, 7]: 2.69 (30.7) ^a h
- C1max [1, 8]: 468.71 (63.7) pg ml^–1
- t1(1/2) [1, 8]: 3.28 (75.7) h
- C1max [1, 9]: 932.04 (76.3) pg ml^–1
- t1(1/2) [1, 9]: 3.14 (62.4) h
- C8max [1, 10]: 99.39 (63.6) pg ml^–1
- t8(1/2) [1, 10]: 2.42 (31.2) h
- C8max [1, 11]: 139.45 (50.7) pg ml^–1
- t8(1/2) [1, 11]: 3.29 (68.9) h
- C8max [1, 12]: 283.84 (17.9) pg ml^–1
- t8(1/2) [1, 12]: 4.96 (64.1) h
- C8max [1, 13]: 388.55 (82.0) pg ml^–1
- t8(1/2) [1, 13]: 4.62 (58.2) h
- C8max [1, 14]: 581.32 (53.6) pg ml^–1
- t8(1/2) [1, 14]: 5.16 (45.2) h
- C14max [1, 15]: 82.66 (50.4) pg ml^–1
- t14(1/2) [1, 15]: 2.34 (50.8) ^a h
- C14max [1, 16]: 165.57 (35.0) pg ml^–1
- t14(1/2) [1, 16]: 3.73 (61.0) h
- C14max [1, 17]: 236.11 (34.4) pg ml^–1
- t14(1/2) [1, 17]: 6.19 (146.0) h
- C14max [1, 18]: 383.19 (73.5) pg ml^–1
- t14(1/2) [1, 18]: 5.68 (74.9) h
- C14max [1, 19]: 953.18 (53.6) pg ml^–1
- t14(1/2) [1, 19]: 7.23 (37.5) h
- AUC8(0–t), back transformed LSM ratio male/female [1, 20]: 0.9947
- C8max, back transformed LSM ratio male/female [1, 20]: 0.8416
- AUC14(0–t), back transformed LSM ratio male/female [1, 21]: 0.9863
- C14max, back transformed LSM ratio male/female [1, 21]: 0.9675
- drug accumulation from Cmax (Rac) ([1]; all dosage groups, 90% CIs of Rac included 1.000): No drug accumulation
- time to steady state of plasma concentration ([1]; multiple administration once daily): ≤ 8 days
- C4 Emax and AUEC, breakfast regimen compared with no‐breakfast regimen [2]: significantly greater elevations
- proportion of patients with first SBM within 24 h ([3]; 2.5 mg day^–1 (10/10)): 100%
- proportion of patients with first SBM within 24 h ([3]; 5 mg day^–1 (10/10)): 100%
- proportion of patients with first SBM within 24 h ([3]; 10 mg day^–1 (9/9)): 100%
- proportion of patients with first SBM within 24 h ([3]; 15 mg day^–1 (8/9)): 88.9%
- proportion of patients with first SBM within 24 h ([3]; 20 mg day^–1 (10/10)): 100%
- patients reporting worse abdominal discomfort ([3]; 20 mg day^–1 group): 40%
- patients reporting improvement of abdominal discomfort ([3]; 5 and 10 mg day^–1 groups): Nearly half
- time to the first SBM compared with placebo ([3]; M-test): evidently shorter
- changes in SBM frequency from baseline (Week –1) ([3]; M-test Weeks 1 and 2): dose‐dependent increases
- AEs associated with gastrointestinal disorders, % of patients [4, 22]: (40.0) %
- AEs associated with gastrointestinal disorders, n of patients [4, 22]: 4
- Any AEs, % of patients [4, 22]: (40.0) %
- Any AEs, n of patients [4, 22]: 4
- abdominal distention, % of patients [4, 22]: (20.0) %
- abdominal distention, n of patients [4, 22]: 2
- abdominal pain lower, % of patients [4, 22]: (20.0) %
- abdominal pain lower, n of patients [4, 22]: 2
- diarrhoea, n of patients [4, 22]: 0
- AEs associated with gastrointestinal disorders, % of patients [4, 23]: (20.0) %
- AEs associated with gastrointestinal disorders, n of patients [4, 23]: 2
- Any AEs, % of patients [4, 23]: (40.0) %
- Any AEs, n of patients [4, 23]: 4
- abdominal distention, n of patients [4, 23]: 0
- abdominal pain lower, % of patients [4, 23]: (10.0) %
- abdominal pain lower, n of patients [4, 23]: 1
- diarrhoea, n of patients [4, 23]: 0
- AEs associated with gastrointestinal disorders, % of patients [4, 24]: (80.0) %
- AEs associated with gastrointestinal disorders, n of patients [4, 24]: 8
- Any AEs, % of patients [4, 24]: (80.0) %
- Any AEs, n of patients [4, 24]: 8
- abdominal distention, n of patients [4, 24]: 0
- abdominal pain lower, % of patients [4, 24]: (40.0) %
- abdominal pain lower, n of patients [4, 24]: 4
- diarrhoea, % of patients [4, 24]: (40.0) %
- diarrhoea, n of patients [4, 24]: 4
- AEs associated with gastrointestinal disorders, % of patients [4, 25]: (50.0) %
- AEs associated with gastrointestinal disorders, n of patients [4, 25]: 5
- Any AEs, % of patients [4, 25]: (50.0) %
- Any AEs, n of patients [4, 25]: 5
- abdominal distention, % of patients [4, 25]: (20.0) %
- abdominal distention, n of patients [4, 25]: 2
- abdominal pain lower, % of patients [4, 25]: (20.0) %
- abdominal pain lower, n of patients [4, 25]: 2
- diarrhoea, % of patients [4, 25]: (30.0) %
- diarrhoea, n of patients [4, 25]: 3
- AEs associated with gastrointestinal disorders, % of patients [4, 26]: (10.0) %
- AEs associated with gastrointestinal disorders, n of patients [4, 26]: 1
- Any AEs, % of patients [4, 26]: (20.0) %
- Any AEs, n of patients [4, 26]: 2
- abdominal distention, n of patients [4, 26]: 0
- abdominal pain lower, % of patients [4, 26]: (10.0) %
- abdominal pain lower, n of patients [4, 26]: 1
- diarrhoea, n of patients [4, 26]: 0
- AEs associated with gastrointestinal disorders, % of patients [4, 27]: (10.0) %
- AEs associated with gastrointestinal disorders, n of patients [4, 27]: 1
- Any AEs, % of patients [4, 27]: (30.0) %
- Any AEs, n of patients [4, 27]: 3
- abdominal distention, n of patients [4, 27]: 0
- abdominal pain lower, % of patients [4, 27]: (10.0) %
- abdominal pain lower, n of patients [4, 27]: 1
- diarrhoea, n of patients [4, 27]: 0
- AEs associated with gastrointestinal disorders, % of patients [4, 28]: (60.0) %
- AEs associated with gastrointestinal disorders, n of patients [4, 28]: 6
- Any AEs, % of patients [4, 28]: (60.0) %
- Any AEs, n of patients [4, 28]: 6
- abdominal distention, % of patients [4, 28]: (10.0) %
- abdominal distention, n of patients [4, 28]: 1
- abdominal pain lower, % of patients [4, 28]: (10.0) %
- abdominal pain lower, n of patients [4, 28]: 1
- diarrhoea, % of patients [4, 28]: (50.0) %
- diarrhoea, n of patients [4, 28]: 5
- AEs associated with gastrointestinal disorders, % of patients [4, 29]: (100.0) %
- AEs associated with gastrointestinal disorders, n of patients [4, 29]: 10
- Any AEs, % of patients [4, 29]: (100.0) %
- Any AEs, n of patients [4, 29]: 10
- abdominal distention, % of patients [4, 29]: (20.0) %
- abdominal distention, n of patients [4, 29]: 2
- abdominal pain lower, % of patients [4, 29]: (30.0) %
- abdominal pain lower, n of patients [4, 29]: 3
- diarrhoea, % of patients [4, 29]: (70.0) %
- diarrhoea, n of patients [4, 29]: 7
- AEs associated with gastrointestinal disorders, % of patients [4, 30]: (30.0) %
- AEs associated with gastrointestinal disorders, n of patients [4, 30]: 3
- Any AEs, % of patients [4, 30]: (40.0) %
- Any AEs, n of patients [4, 30]: 4
- abdominal distention, % of patients [4, 30]: (20.0) %
- abdominal distention, n of patients [4, 30]: 2
- abdominal pain lower, % of patients [4, 30]: (10.0) %
- abdominal pain lower, n of patients [4, 30]: 1
- diarrhoea, n of patients [4, 30]: 0
- AEs associated with gastrointestinal disorders, % of patients [4, 31]: (11.1) %
- AEs associated with gastrointestinal disorders, n of patients [4, 31]: 1
- Any AEs, % of patients [4, 31]: (44.4) %
- Any AEs, n of patients [4, 31]: 4
- abdominal distention, % of patients [4, 31]: (11.1) %
- abdominal distention, n of patients [4, 31]: 1
- abdominal pain lower, n of patients [4, 31]: 0
- diarrhoea, n of patients [4, 31]: 0
